Our source for the MIC values is ChEMBL document CHEMBL1250476, “Synthesis and antifungal evaluation of novel triazole derivatives as inhibitors of cytochrome P450 14alpha-demethylase” (2010).

The structures appear in SMILES notation. Values after ≈ are worked out from the molar mass of the structure shown.

What all share (format): functional
The subject of one experiment is Candida tropicalis. Nature of the experiment: Antifungal activity against Candida tropicalis by micro-broth dilution method. The gist of the method:
(§1)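 MIC80 by broth microdilution in 96-well format following NCCLS. Compounds were dissolved in DMSO, serially diluted in growth medium, inoculated and incubated at 35 °C. The endpoint was the first well with about 80% growth reduction versus the drug-free well. Values are means of three replicate tests.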
On the technique in general: Dilution methods test growth across graded concentrations, often in twofold steps.

A further experiment concerns Cryptococcus neoformans. Nature of the experiment: Antifungal activity against Cryptococcus neoformans after 72 hrs by micro-broth dilution method. Put shortly: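 Cryptococcus neoformans tested by NCCLS micro-broth dilution. Compounds were dissolved in DMSO, serially diluted in medium, inoculated and incubated at 35 °C. MIC80 was read at 72 h as the first well showing approximately 80% growth reduction compared with the drug-free well. Values are the mean of three replicate tests.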

A further experiment deals with Aspergillus fumigatus. Nature of the experiment: Antifungal activity against Aspergillus fumigatus by micro-broth dilution method. The gist of the method:
as §1

For another experiment, the system named is Kluyveromyces marxianus. Nature of the experiment: Antifungal activity against Candida kefyr by micro-broth dilution method. Put shortly:
as §1

Another experiment deals with Trichophyton rubrum. Kind of experiment: Antifungal activity against Trichophyton rubrum by micro-broth dilution method. Put shortly:
as §1

For experiment [1], the system named is Candida albicans. Kind of experiment: Antifungal activity against Candida albicans Y0109 after 24 hrs by micro-broth dilution method. The settings on record: Y0109, 24 h. Put shortly: (§2)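 Broth microdilution per NCCLS on Candida albicans. Compounds were dissolved in DMSO, serially diluted in growth medium, inoculated and incubated at 35 °C. Growth was read at 24 h, and MIC80 was taken as the first well with about 80% growth reduction relative to the drug-free control. Values are the mean of three replicates.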

Another experiment concerns Candida parapsilosis. Nature of the experiment: Antifungal activity against Candida parapsilosis by micro-broth dilution method. Conditions: Lodderomyces parapsilosis. The gist of the method:
as §1

Experiment [2] has as its system Candida albicans. Nature of the experiment: Antifungal activity against Candida albicans SC5314 after 24 hrs by micro-broth dilution method. The settings on record: SC5314, 24 h. The gist of the method:
as §2

For orientation: MIC means the lowest concentration found to suppress growth. Turning to `OC(CN(Cc1cn(Cc2ccc(F)cc2)nn1)C1CC1)(Cn1cncn1)c1ccc(F)cc1F` (stereo not given), the MIC against Candida tropicalis is 1 µg/mL (≈ 2.07 µM); in the experiment with Cryptococcus neoformans it was 16 µg/mL (≈ 33.1 µM); in the experiment on Aspergillus fumigatus it was above 64 µg/mL; in the experiment on Kluyveromyces marxianus, 0.0625 µg/mL (≈ 0.129 µM); against Trichophyton rubrum, 2 µg/mL (≈ 4.14 µM); against Candida albicans [1], 0.25 µg/mL (≈ 0.517 µM). Besides, the MIC worked out at 4 µg/mL (≈ 8.27 µM) with Candida parapsilosis and 1 µg/mL (≈ 2.07 µM) against Candida albicans [2].

With `OC(CN(Cc1cn(Cc2ccccc2Cl)nn1)C1CC1)(Cn1cncn1)c1ccc(F)cc1F` (stereo not given), the MIC against Candida tropicalis is below 0.125 µg/mL; against Cryptococcus neoformans, 4 µg/mL (≈ 8 µM); in the experiment on Aspergillus fumigatus it was above 64 µg/mL; in the experiment on Kluyveromyces marxianus, 0.0156 µg/mL (≈ 0.0312 µM); with Trichophyton rubrum, below 0.125 µg/mL; against Candida albicans [1] it was 0.0625 µg/mL (≈ 0.125 µM). For the same molecule, the minimal inhibitory concentration (MIC) in the experiment on Candida parapsilosis is 0.25 µg/mL (≈ 0.5 µM); in the experiment on Candida albicans [2], below 0.125 µg/mL.

Turning to `OC(CN(Cc1cn(Cc2cccc(Cl)c2)nn1)C1CC1)(Cn1cncn1)c1ccc(F)cc1F` (stereo not given), the minimal inhibitory concentration (MIC) in the experiment with Candida tropicalis is 4 µg/mL (≈ 8 µM); in the experiment with Cryptococcus neoformans, 64 µg/mL (≈ 128 µM); with Aspergillus fumigatus it was above 64 µg/mL; in the experiment with Kluyveromyces marxianus, 0.0156 µg/mL (≈ 0.0312 µM); in the experiment on Trichophyton rubrum it was 4 µg/mL (≈ 8 µM); in the experiment on Candida albicans [1], 0.0156 µg/mL (≈ 0.0312 µM). The results for the MIC in the experiment with Candida parapsilosis and in the experiment on Candida albicans [2] were 8 µg/mL (≈ 16 µM) and 1 µg/mL (≈ 2 µM), respectively.

Regarding `OC(CN(Cc1cn(Cc2ccc(Cl)cc2)nn1)C1CC1)(Cn1cncn1)c1ccc(F)cc1F` (stereo not given), the MIC is 0.5 µg/mL (≈ 1 µM) with Candida tropicalis; 16 µg/mL (≈ 32 µM) against Cryptococcus neoformans; above 64 µg/mL with Aspergillus fumigatus; 0.0156 µg/mL (≈ 0.0312 µM) in the experiment on Kluyveromyces marxianus; 2 µg/mL (≈ 4 µM) against Trichophyton rubrum; 0.25 µg/mL (≈ 0.5 µM) with Candida albicans [1]. Moreover, the minimal inhibitory concentration (MIC) with Candida parapsilosis is 2 µg/mL (≈ 4 µM); in the experiment on Candida albicans [2] it was 0.25 µg/mL (≈ 0.5 µM).

Turning to `OC(CN(Cc1cn(Cc2ccccc2Br)nn1)C1CC1)(Cn1cncn1)c1ccc(F)cc1F` (stereo not given), the MIC against Candida tropicalis is 2 µg/mL (≈ 3.67 µM); with Cryptococcus neoformans, 64 µg/mL (≈ 118 µM); in the experiment on Aspergillus fumigatus, above 64 µg/mL; in the experiment with Kluyveromyces marxianus, 0.0625 µg/mL (≈ 0.115 µM); against Trichophyton rubrum, 2 µg/mL (≈ 3.67 µM); against Candida albicans [1], 16 µg/mL (≈ 29.4 µM). For the same molecule, the minimal inhibitory concentration (MIC) with Candida parapsilosis was 2 µg/mL (≈ 3.67 µM); against Candida albicans [2], 0.25 µg/mL (≈ 0.459 µM).

For `OC(CN(Cc1cn(Cc2cccc(Br)c2)nn1)C1CC1)(Cn1cncn1)c1ccc(F)cc1F` (stereo not given), the MIC is 4 µg/mL (≈ 7.35 µM) with Candida tropicalis; 0.25 µg/mL (≈ 0.459 µM) against Cryptococcus neoformans; above 64 µg/mL against Aspergillus fumigatus; 0.0625 µg/mL (≈ 0.115 µM) against Kluyveromyces marxianus; 0.25 µg/mL (≈ 0.459 µM) in the experiment on Trichophyton rubrum; 0.0156 µg/mL (≈ 0.0287 µM) with Candida albicans [1]. Moreover, the minimal inhibitory concentration (MIC) against Candida parapsilosis came to 0.25 µg/mL (≈ 0.459 µM); against Candida albicans [2], 0.0156 µg/mL (≈ 0.0287 µM).

As to `OC(CN(Cc1cn(Cc2ccc(Br)cc2)nn1)C1CC1)(Cn1cncn1)c1ccc(F)cc1F` (stereo not given), the MIC is 0.5 µg/mL (≈ 0.918 µM) against Candida tropicalis; 16 µg/mL (≈ 29.4 µM) against Cryptococcus neoformans; above 64 µg/mL against Aspergillus fumigatus; 0.0156 µg/mL (≈ 0.0287 µM) against Kluyveromyces marxianus; 1 µg/mL (≈ 1.84 µM) against Trichophyton rubrum; 0.0156 µg/mL (≈ 0.0287 µM) with Candida albicans [1]. The minimal inhibitory concentration (MIC) in the experiment with Candida parapsilosis stood at 1 µg/mL (≈ 1.84 µM); in the experiment with Candida albicans [2] it was 0.25 µg/mL (≈ 0.459 µM).

Take `Cc1ccccc1Cn1cc(CN(CC(O)(Cn2cncn2)c2ccc(F)cc2F)C2CC2)nn1` (stereo not given): the MIC in the experiment with Candida tropicalis is 4 µg/mL (≈ 8.34 µM); with Cryptococcus neoformans, 0.0625 µg/mL (≈ 0.13 µM); against Aspergillus fumigatus, above 64 µg/mL; against Kluyveromyces marxianus, 0.25 µg/mL (≈ 0.521 µM); against Trichophyton rubrum, 1 µg/mL (≈ 2.09 µM); with Candida albicans [1], 0.0156 µg/mL (≈ 0.0325 µM). The MIC in the experiment on Candida parapsilosis was 4 µg/mL (≈ 8.34 µM); in the experiment on Candida albicans [2], 0.0625 µg/mL (≈ 0.13 µM).

As for `Cc1cccc(Cn2cc(CN(CC(O)(Cn3cncn3)c3ccc(F)cc3F)C3CC3)nn2)c1` (stereo not given), the MIC was below 0.125 µg/mL with Candida tropicalis; 2 µg/mL (≈ 4.17 µM) against Cryptococcus neoformans; 64 µg/mL (≈ 133 µM) against Aspergillus fumigatus; 0.0156 µg/mL (≈ 0.0325 µM) in the experiment on Kluyveromyces marxianus; below 0.125 µg/mL against Trichophyton rubrum; 0.0156 µg/mL (≈ 0.0325 µM) against Candida albicans [1]. The results for the MIC against Candida parapsilosis and against Candida albicans [2] were below 0.125 µg/mL and 0.5 µg/mL (≈ 1.04 µM), respectively.

As for `Cc1ccc(Cn2cc(CN(CC(O)(Cn3cncn3)c3ccc(F)cc3F)C3CC3)nn2)cc1` (stereo not given), the minimum inhibitory concentration (MIC) in the experiment with Candida tropicalis is below 0.125 µg/mL; against Cryptococcus neoformans it was 1 µg/mL (≈ 2.09 µM); against Aspergillus fumigatus, 64 µg/mL (≈ 133 µM); against Kluyveromyces marxianus, 0.0156 µg/mL (≈ 0.0325 µM); with Trichophyton rubrum, below 0.125 µg/mL; in the experiment with Candida albicans [1], 0.0156 µg/mL (≈ 0.0325 µM). Besides, the minimal inhibitory concentration (MIC) in the experiment with Candida parapsilosis and against Candida albicans [2] was below 0.125 µg/mL in each case.
